According to PubChem BioAssay AID652278 (Broad Institute, 2013):

system: T. cruzi CAI/72 in J774, trypomastigote emergence, microscopy; experiment: cidal versus static activity against T. cruzi amastigotes, late-stage follow-up, mechanism study, imaging, CAI/72 strain, J774 macrophages, dry powder, set 2 (AID 652278); conditions: active compounds read high
Summary of the method: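 Test system – J774 macrophages, 9000 rad-arrested, infected with T. cruzi CAI/72 · Technique – daily microscopic scoring of emerging trypomastigotes · Evaluation – slope, emergence day versus concentration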

Row | SMILES | slope of emergence day vs concentration
1 | CC(C)N1C[C@@H](CN(C)CCc2ccc(Cl)cc2)Oc2c(NC(=O)c3ccncc3)cccc2C1=O | 5
2 | CC(C)N1C[C@H](CN(C)Cc2ccc(Cl)cc2)Oc2c(NC(=O)c3ccncc3)cccc2C1=O | 5
3 | CC(C)N1C[C@@H](CN(C)CCc2ccc(Cl)c(Cl)c2)Oc2c(NC(=O)c3ccncc3)cccc2C1=O | 5
4 | CC(C)N1C[C@@H](CN(C)Cc2ccc(Cl)c(Cl)c2)Oc2c(NC(=O)c3ccncc3)cccc2C1=O | 5
5 | CC(C)N1C[C@@H](CN(C)Cc2ccc(Oc3ccccc3)cc2)Oc2c(NC(=O)c3ccncc3)cccc2C1=O | 5
6 | CN(C)C(=O)c1cccc(-c2ccc([C@H]3[C@H](CO)N4CCCCN(C(=O)C5CCC5)C[C@@H]34)cc2)c1 | 1.89
7 | CN(C)CC#Cc1cccc(-c2nc(C(=O)N[C@@H]3CCN(Cc4ccccc4)C3)cc3c2[C@@H](CCO)N(S(=O)C(C)(C)C)C3)c1 (stereo partly specified) | 1.89
8 | CC(C)N1C[C@@H](CN(C)Cc2ccc(Cl)cc2)Oc2c(NC(=O)c3ccncc3)cccc2C1=O | 5
9 | CC(C)N1C[C@@H](CN(C)Cc2ccc(Cl)cc2)Oc2c(C(=O)Nc3ccncc3)cccc2C1=O | 5
10 | CC(C)N1C[C@@H](CN(C)Cc2ccc(Cl)cc2)Oc2c(NC(=O)c3ccncc3)cc(F)cc2C1=O | 5
11 | CN(C)CC#Cc1cccc(-c2nc(C(=O)NCc3ccc4c(c3)OCO4)cc3c2[C@@H](CCO)N(S(=O)C(C)(C)C)C3)c1 (stereo partly specified) | 2.02
